Screens: PubChem BioAssay, several laboratories
This is a sample that favours compounds with a hit; in the whole collection about 3.9% have one here.
CHOP UPR activ: activators of apoptotic CHOP UPR arm, primary screen, cell-based, CHO-CHOP luciferase reporter, luminescence, uHTS. AID 449763, 2010. actives 0.34% (n = 330,000). activation, % at 10 µM. UPR activation; percent of tunicamycin response over DMSO baseline;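 active = at 10 µM dose, activation of 40% or more, normalized to positive control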;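 note: 100% = tunicamycin at 10 µg/mL and 0% = DMSO alone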
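Assay system: CHO cells with stable CHOP pathway luciferase reporter; Buffer or medium: F12 plus 10% serum; Times: 16-18 h cell attachment, then 6 h compound exposure, 37 °C; Signal: luciferase luminescence; Read-out basis: percent activation relative to tunicamycin control; Control set: tunicamycin high control, DMSO low control.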
Jurkat NFkB inh: inhibitors of induced NF-kB luciferase reporter, primary screen, TCR NF-kB activation inhibitor project, cell-based, luminescence, uHTS | Jurkat, PMA/ionomycin-induced NF-kB luciferase reporter | inhibition, % at 4 µM | actives 0.53% (n = 330,000) | AID 435003, 2010; in the data active = inhibition above about 50%
UPR XBP1 act: activators of adaptive XBP1 UPR arm, primary screen, cell-based, CHO-XBP1 luciferase reporter, luminescence, uHTS. IRE1-XBP1 UPR activation; percent of tunicamycin response, DMSO as zero. activation, % at 20 µM. actives 0.33% (n = 330,000). AID 463104, 2010;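 active = versus positive control, 20 µM dose yields 30% or more activation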;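 note: 100% = tunicamycin at 10 µg/mL and 0% = DMSO only wells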
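Signal: luciferase luminescence; Assay system: CHO-XBP1 luciferase reporter cells; Amount: one thousand reporter cells per well; Dosing: 20 µM single concentration, DMSO 1%; Benchmarks: high control tunicamycin 10 µg/mL final, low control DMSO vehicle only; Schedule: 6 h compound exposure at 37 °C, 5% CO2; Evaluation: percent activation relative to tunicamycin reference.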
Gli-Sufu antag: Gli-Sufu pathway antagonists, primary screen, luciferase luminescence, Sufu-KO-LIGHT cells, uHTS; AID 588413, 2011; Sufu-KO-LIGHT fibroblasts, Gli luciferase reporter luminescence; actives 0.74% (n = 340,000); inhibition, % at 5 µM;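 active = inhibition above about 55%, limit read from the data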;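 note: 0% = DMSO-treated cells and 100% = wells with medium but no cells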
697 NFkB inh: inhibitors of PMA/ionomycin-induced NF-kB reporter, 697 cells, primary screen, B-cell NF-kB inhibitor project, cell-based, luminescence, uHTS; actives 0.33% (n = 330,000); inhibition, % at 4 µM; 697 B-cell NF-kB luciferase reporter, 16 h; in the data active = inhibition above about 35%
CHOP inhibitor: inhibitors of CHOP promoter induction, primary screen, cell-based, unfolded protein response, luciferase reporter. AID 2732, 2010. CHO-K1 CHOP-promoter luciferase, tunicamycin-induced, 15-18 h. inhibition, % at 10 µM. actives 3.8% (n = 220,000);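 active = compounds that reduced the stress-induced luciferase reporter signal by more than about 70% of percent inhibition, limit read from the data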;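 note: 0% = tunicamycin plus vehicle and 100% = wells without tunicamycin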
Starred values were filed as active, the others as inactive; . = no result given.

SMILES	CHOP UPR activ	Jurkat NFkB inh	UPR XBP1 act	Gli-Sufu antag	697 NFkB inh	CHOP inhibitor
CSc1ccccc1NC(=O)COc1ccc(Cl)cc1C	3	-14	4	-20	-13	83*
COc1ccc2c(c1)nc(SCC(C)O)n2C (centres undefined)	1	-2	-1	-7	-8	-2
CCN1CCN(Cc2ccc(NC(=O)c3ccc(C)c(NC(=O)c4nccn4C)c3)cc2C(F)(F)F)CC1	-1	-20	-2	43	-8	55
Cc1csc(SC(C)C(=O)Nc2ccc(S(=O)(=O)N3CCCC3)cc2)n1 (centres undefined)	-1	-3	-1	0	4	55
COc1cc([C@@H]2c3cc4c(cc3[C@@H](O[C@@H]3O[C@@H]5CO[C@@H](C)O[C@H]5[C@H](O)[C@H]3O)[C@H]3COC(=O)[C@H]23)OCO4)cc(OC)c1O	0	48	-2	82*	-213	.
O=C(CNC(=S)N(Cc1ccccc1)Cc1ccccc1F)NCc1ccccc1	1	1	1	2	12	47
Cc1ccc(C)c(N2CCN(CCCNC(=O)Cn3c(=O)c4cccn4c4cccnc43)CC2)c1	0	-2	-4	19	-1	.
CCn1c(O)c(C=NCc2cccs2)c(=O)n(CC)c1=S	-1	-7	-2	13	32	73*
COc1cccc2c1C(=N)c1c(O)c3c(c(O)c1C2=O)CC(O)(C(C)=O)CC3OC1CC(N)C(O)C(C)O1 (centres undefined)	.	.	.	75*	.	.
CNc1oc(-c2ccccc2Cl)nc1P(=O)(c1ccccc1)c1ccccc1	0	8	-3	11	10	80*
CCN1CCc2c(sc(NC(=O)Cc3ccccc3)c2C(N)=O)C1	0	-11	1	3	15	.
COc1ccc(-c2c3c(cc4ncn(Cc5ccccc5)c24)COC3=O)cc1	1	-5	0	-3	10	.
COc1ccccc1C(O)P(=O)(OCC(C)C)c1ccc(N(C)C)cc1 (centres undefined)	2	-5	-7	1	13	.
COc1ccccc1-c1cc(C(F)(F)F)nc(N2CCOCC2)n1	0	-5	-3	7	0	72*
NC(=O)C(c1ccc(Cl)cc1)c1ccc(Sc2ccc(Cl)cc2)nn1 (centres undefined)	-1	11	-3	20	-5	83*
CC(Oc1ccc(Br)cc1)C(=O)Nc1cc(S(=O)(=O)N2CCOCC2)ccc1N1CCCC1 (centres undefined)	1	14	-5	-2	15	.
CC(=O)c1nn(-c2cccc(Br)c2)cc1C(=O)c1ccccc1	0	-11	2	3	10	74*
C=CCn1c(C)cc(C(=O)Cn2ncc(Cl)c(Cl)c2=O)c1C	.	.	.	-7	.	75*
CCCn1c(SCc2ccc(Cl)cc2)nc2c1c(=O)[nH]c(=O)n2C	1	-2	19	9	-40	82*
Cc1ccc(N=c2ssnc2Cl)cc1	2	-14	0	3	-38	5
O=C(CSc1nnc(CNC(=O)c2ccccc2F)o1)NC1CCCC1	-4	7	0	-9	3	.
Clc1ccc(CN2C3=NCCN3c3ccccc32)cc1	-1	-6	0	9	-43	71*
C=CCn1c(SCC(=O)Nc2sccc2C(N)=O)nc2ccc(Cl)cc2c1=O	2	18	-4	9	-25	78*
CCOc1ncccc1C(=O)Nc1ccc(OC)c(S(=O)(=O)N2CCOCC2)c1	2	21	4	-6	24	.
CC(NCC(=O)Nc1cc(S(=O)(=O)N2CCOCC2)ccc1Cl)c1ccc(Cl)cc1Cl (centres undefined)	1	-15	-3	8	1	.
SMILES	CHOP UPR activ	Jurkat NFkB inh	UPR XBP1 act	Gli-Sufu antag	697 NFkB inh	CHOP inhibitor
CC12CCC(C/C1=N\N=C1\NC(=O)/C(=C\c3ccc(Cl)cc3)S1)C2(C)C (centres undefined)	6	-8	12	-7	-40	93*
CCN(CC)c1ccc(S(=O)(=O)N2CCOCC2)cc1NC(=O)CN1C(=O)NC2(CCC(C)CC2)C1=O (centres undefined)	0	11	0	2	8	.
COc1ccccc1CN1CC(C(=O)NC2CCOCC2)CCC1=O (centres undefined)	1	-15	-6	-7	9	.
O=C(O)C1CCN(C(=O)c2ccc3c(c2)OCO3)CC1	1	-3	-6	0	15	.
COc1ccc(S(=O)(=O)N(Cc2ccccc2)Cc2nc3ccccc3c(=O)[nH]2)cc1	-2	-3	0	0	13	72*
Cc1cccc2c1c1ccc3c(c1n2C)C(=O)C=CC3=O	.	.	.	-5	.	78*
CCOc1cccc(CN2CCCC(N3CCN(c4cccc(Cl)c4)CC3)C2)c1O (centres undefined)	5	13	-4	21	5	.
Cn1cccc1C(=O)OCc1cc(Cl)cc2c1OCOC2	5	-46	3	-49	-84	73*
Cc1ccc(NC(=O)COC(=O)c2ccc3c(c2)C(=O)N(CCc2ccccc2)C3=O)c(C)c1	0	2	0	-2	16	78*
COc1cc(CNCCO)cc(Br)c1OCc1ccccc1Cl	0	12	3	-19	8	-30
CSc1cccc(NC(=O)C(C)Sc2ccc(C)cc2)c1 (centres undefined)	3	8	0	0	10	78*
CCN(CC)C(=O)C1CCCN(Cc2ccc(F)c(F)c2)C1 (centres undefined)	-1	0	-1	6	-1	86*
CNC(=S)N=Nc1c(O)[nH]c2ccccc12	.	.	.	-3	.	-10
Cc1cccc(C)c1NS(=O)(=O)c1ccc(NC(=O)c2ccc(Cl)c([N+](=O)[O-])c2)cc1	1	-3	0	5	1	73*
CN1/C(=C/C(=O)C2CCC2)Sc2ccccc21	2	-57	7	-44	-61	26
COc1ccc(CCC(=O)OCC(=O)NC(=O)c2ccc(Cl)cc2)cc1	1	-5	-1	-2	10	.
CC(c1ccco1)N(C(=O)C12CC3(C)CC(C)(CC(C)(C3)C1)C2)c1ccccn1 (centres undefined)	-1	6	-2	-2	2	86*
COc1ccc(N2CCN(C(=O)[C@@H]3CCCN3C3=NS(=O)(=O)c4ccccc43)CC2)cc1	1	-6	4	1	10	.
CCN(C(=O)COC(=O)CNC(=O)c1cccs1)c1c(N)n(Cc2ccccc2)c(=O)[nH]c1=O	.	.	.	-1	.	.
COc1ccccc1NC(=O)Cn1cncc1-c1ccc([N+](=O)[O-])cc1	0	11	-2	4	0	-14
